Measured values: ChEMBL document CHEMBL4715796, “Discovery of Chromane Containing Hepatitis C Virus (HCV) NS5A Inhibitors with Improved Potency against Resistance-Associated Variants” (J Med Chem, 2016)

Columns and labels:
[1] = MRT in male Wistar Han rat at 300 mg/kg, po administered as single dose post overnight fasting measured upto 24 hrs by LC-MS/MS analysis; format: ADME, organism-based; settings: in vivo
In short: (§1)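 Male Wistar Han rats were given single oral rising doses of 10, 100 or 300 mpk. AUC, Cmax, Tmax and MRT were derived from plasma exposure.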

[2] = Tmax in male Wistar Han rat at 10 mg/kg, po administered as single dose post overnight fasting measured upto 24 hrs by LC-MS/MS analysis; format: ADME, organism-based; settings: in vivo; in short: as §1
[3] = Tmax in male Wistar Han rat at 100 mg/kg, po administered as single dose post overnight fasting measured upto 24 hrs by LC-MS/MS analysis; format: ADME, organism-based; settings: in vivo; in short: as §1
[4] = Mean residence time in Beagle dog at 1 mg/kg, iv administered post overnight fasting measured upto 24 hrs by LC-MS/MS analysis; settings: in vivo
[5] = Cmax in male Wistar Han rat at 100 mg/kg, po administered as single dose post overnight fasting measured upto 24 hrs by LC-MS/MS analysis; format: ADME, organism-based; set-up: route oral, dose 100 mg/kg, time <=24; settings: in vivo; in short: as §1
[6] = Cmax in Beagle dog at 5 mg/kg, po administered post overnight fasting measured upto 24 hrs by LC-MS/MS analysis; format: ADME, organism-based, Canis lupus familiaris; set-up: route oral, dose 5 mg/kg, time <=24; settings: in vivo
In short: (§2)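 Overnight-fasted male Wistar Han rats or Beagle dogs, two animals per group, 24 h study. IV in 60% PEG200 (rat 2 mg/kg, dog 1 mg/kg). PO in 10% Tween (rat 10 mg/kg, dog 5 mg/kg). Blood sampled up to 24 h, plasma separated by centrifugation, and drug measured by LC/MS. MRT reported for the IV route.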

[7] = AUC in male Wistar Han rat at 300 mg/kg, po administered as single dose post overnight fasting measured upto 24 hrs by LC-MS/MS analysis; format: ADME, organism-based; set-up: route oral, dose 300 mg/kg, time <=24; settings: in vivo; in short: as §1
[8] = Drug concentration in Beagle dog at 5 mg/kg, po measured after 24 hrs by LC/MS analysis; format: ADME, organism-based, Canis lupus familiaris; settings: in vivo, read-out: Drug uptake; in short: as §2
[9] = Oral bioavailability in Beagle dog at 5 mg/kg post overnight fasting measured upto 24 hrs by LC-MS/MS analysis; format: ADME, organism-based, Canis lupus familiaris; settings: in vivo; in short: as §2
[10] = AUC in male Wistar Han rat at 10 mg/kg, po administered as single dose post overnight fasting measured upto 24 hrs by LC-MS/MS analysis; format: ADME, organism-based; set-up: route oral, dose 10 mg/kg, time <=24; settings: in vivo; in short: as §1
[11] = AUC in Beagle dog at 5 mg/kg, po administered post overnight fasting measured upto 24 hrs by LC-MS/MS analysis; format: ADME, organism-based, Canis lupus familiaris; set-up: route oral, dose 5 mg/kg, time <=24; settings: in vivo; in short: as §2
[12] = AUC in male Wistar Han rat at 100 mg/kg, po administered as single dose post overnight fasting measured upto 24 hrs by LC-MS/MS analysis; format: ADME, organism-based; set-up: route oral, dose 100 mg/kg, time <=24; settings: in vivo; in short: as §1
[13] = Cmax in male Wistar Han rat at 300 mg/kg, po administered as single dose post overnight fasting measured upto 24 hrs by LC-MS/MS analysis; format: ADME, organism-based; set-up: route oral, dose 300 mg/kg, time <=24; settings: in vivo; in short: as §1
[14] = Clearance in Beagle dog at 1 mg/kg, iv administered post overnight fasting measured upto 24 hrs by LC-MS/MS analysis; format: ADME, organism-based, Canis lupus familiaris; settings: in vivo; in short: as §2
[15] = Cmax in male Wistar Han rat at 10 mg/kg, po administered as single dose post overnight fasting measured upto 24 hrs by LC-MS/MS analysis; format: ADME, organism-based; set-up: route oral, dose 10 mg/kg, time <=24; settings: in vivo; in short: as §1
[16] = MRT in male Wistar Han rat at 100 mg/kg, po administered as single dose post overnight fasting measured upto 24 hrs by LC-MS/MS analysis; format: ADME, organism-based; settings: in vivo; in short: as §1
[17] = Tmax in male Wistar Han rat at 300 mg/kg, po administered as single dose post overnight fasting measured upto 24 hrs by LC-MS/MS analysis; format: ADME, organism-based; settings: in vivo; in short: as §1
[18] = MRT in male Wistar Han rat at 10 mg/kg, po administered as single dose post overnight fasting measured upto 24 hrs by LC-MS/MS analysis; format: ADME, organism-based; settings: in vivo; in short: as §1

COC(=O)N[C@H](C(=O)N1CCC[C@H]1c1ncc(-c2cc(F)c3c(c2)OC(c2ccc4c(c2)OCCC4)n2c-3cc3cc(-c4cnc([C@@H]5CCCN5C(=O)[C@@H](NC(=O)OC)C(C)C)[nH]4)ccc32)[nH]1)C(C)C.Cl.Cl (stereo partly drawn)
MRT [1]: 11 h
Tmax [2]: 5 h
Tmax [3]: 5 h
MRT [4]: 11.4 h
Cmax [5]: 350 nM
Cmax [6]: 1220 nM
AUC at 24 h [7]: 4.9 µM·h
concentration at 24 h [8]: 51 nM
bioavailability [9]: 16%
AUC at 24 h [10]: 0.42 µM·h
AUC at 24 h [11]: 6.92 µM·h
AUC at 24 h [12]: 5.9 µM·h
Cmax [13]: 400 nM
clearance [14]: 2 mL/min/kg
Cmax [15]: 40 nM
MRT [16]: 13 h
Tmax [17]: 8 h
MRT [18]: 8.5 h
